In ChEMBL document CHEMBL1146995, “Aza-retinoids as novel retinoid X receptor-specific agonists” (Bioorg Med Chem Lett, 2006):

Assays:
[1] = molecular target: T1, Retinoic acid receptor RXR-gamma (Homo sapiens, UniProt P48443); assay: Binding affinity to RXRgamma
T1 sequence (P48443 whole entry): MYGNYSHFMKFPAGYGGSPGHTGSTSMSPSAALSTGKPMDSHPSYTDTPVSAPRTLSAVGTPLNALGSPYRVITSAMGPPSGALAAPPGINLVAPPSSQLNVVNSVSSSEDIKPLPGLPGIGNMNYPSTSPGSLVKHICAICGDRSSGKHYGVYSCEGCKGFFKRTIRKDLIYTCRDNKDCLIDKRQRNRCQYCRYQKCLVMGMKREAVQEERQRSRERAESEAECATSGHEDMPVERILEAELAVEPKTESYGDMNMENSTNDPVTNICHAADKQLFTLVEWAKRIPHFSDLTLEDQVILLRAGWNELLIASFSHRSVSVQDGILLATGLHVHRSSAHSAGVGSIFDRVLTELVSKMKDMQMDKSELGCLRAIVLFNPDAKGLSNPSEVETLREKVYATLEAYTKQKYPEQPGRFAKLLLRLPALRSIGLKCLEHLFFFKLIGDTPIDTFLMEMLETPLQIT

[2] = molecular target: T2, Retinoic acid receptor RXR-alpha (Homo sapiens, UniProt P19793); assay: Binding affinity to RXRalpha
T2 sequence (P19793 whole entry): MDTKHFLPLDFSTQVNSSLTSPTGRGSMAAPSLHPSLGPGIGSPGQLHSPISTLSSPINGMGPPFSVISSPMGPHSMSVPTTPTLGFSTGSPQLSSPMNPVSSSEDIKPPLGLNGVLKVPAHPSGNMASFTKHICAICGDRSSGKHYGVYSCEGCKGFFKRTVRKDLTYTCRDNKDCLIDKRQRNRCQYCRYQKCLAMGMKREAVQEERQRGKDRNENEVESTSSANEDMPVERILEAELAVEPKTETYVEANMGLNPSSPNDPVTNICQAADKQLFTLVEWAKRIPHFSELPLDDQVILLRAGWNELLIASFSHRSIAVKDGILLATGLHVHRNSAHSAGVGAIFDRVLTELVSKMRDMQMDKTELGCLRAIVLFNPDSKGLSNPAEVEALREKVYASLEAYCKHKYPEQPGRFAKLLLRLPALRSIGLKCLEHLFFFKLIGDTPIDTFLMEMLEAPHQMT

[3] = molecular target: T1, Retinoic acid receptor RXR-gamma; assay: Transactivation of RXRgamma in CV1 cells by cotransfection assay; assay type: functional, cell-based, CV-1
In short: (§1)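 EC50 taken from a full dose–response curve. Retinoid activity was normalized to the response to ATRA (all-trans retinoic acid). Potency (EC50) is the retinoid concentration that gives 50% of the maximal observed response.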

[4] = molecular target: T3, Retinoic acid receptor RXR-beta (Homo sapiens, UniProt P28702); assay: Transactivation of RXRbeta in CV1 cells by cotransfection assay; assay type: functional, cell-based, CV-1; in short: as §1
T3 sequence (P28702 whole entry): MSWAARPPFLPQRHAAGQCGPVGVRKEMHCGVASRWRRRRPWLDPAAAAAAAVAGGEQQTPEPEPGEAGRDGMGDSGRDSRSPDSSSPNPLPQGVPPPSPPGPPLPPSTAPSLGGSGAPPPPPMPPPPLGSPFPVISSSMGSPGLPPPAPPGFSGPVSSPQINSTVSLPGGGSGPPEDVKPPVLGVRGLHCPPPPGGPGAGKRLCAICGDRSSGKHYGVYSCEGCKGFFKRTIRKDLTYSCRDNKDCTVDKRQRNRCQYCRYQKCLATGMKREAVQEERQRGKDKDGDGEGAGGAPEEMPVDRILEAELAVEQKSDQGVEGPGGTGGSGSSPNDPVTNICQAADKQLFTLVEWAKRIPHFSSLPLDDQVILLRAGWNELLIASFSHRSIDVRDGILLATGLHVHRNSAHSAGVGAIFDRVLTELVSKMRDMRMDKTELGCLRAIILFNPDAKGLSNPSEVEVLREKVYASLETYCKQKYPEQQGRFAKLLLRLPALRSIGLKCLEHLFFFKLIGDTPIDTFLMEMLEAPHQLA

[5] = molecular target: T2, Retinoic acid receptor RXR-alpha; assay: Transactivation of RXRalpha in CV1 cells by cotransfection assay; assay type: functional, cell-based, CV-1; in short: as §1
[6] = molecular target: T3, Retinoic acid receptor RXR-beta; assay: Binding affinity to RXRbeta

SMILES | Ki ([1]; read-out: Ki) | Ki ([2]; read-out: Ki) | EC50 ([3]; read-out: EC50) | EC50 ([4]; read-out: EC50) | EC50 ([5]; read-out: EC50) | Ki ([6]; read-out: Ki) | EC50 ([3]; cv-1) | EC50 ([4]; cv-1) | EC50 ([5]; cv-1) | Ki [1] | Ki [2] | Ki [6]
CC(/C=C/[C@@H]1CCCN1c1ccc2c(c1)C(C)(C)CCC2(C)C)=C\C(=O)O | 0.1 µM | 0.021 µM | 0.147 µM | 0.161 µM | 0.179 µM | 0.063 µM | – | – | – | – | – | –
CC(C)=CCN(C/C=C/C(C)=C/C(=O)O)c1cc(C(C)(C)C)cc2c1CCC2(C)C | 0.309 µM | 0.254 µM | – | – | – | 0.327 µM | Not Active | Not Active | Not Active | – | – | –
CCCCN(C/C=C/C(C)=C/C(=O)O)c1cc(C(C)(C)C)cc2c1CCC2(C)C | 0.031 µM | 0.021 µM | 0.05 µM | 0.052 µM | 0.053 µM | 0.06 µM | – | – | – | – | – | –
CC(/C=C/[C@H]1CCCN1c1ccc2c(c1)C(C)(C)CCC2(C)C)=C\C(=O)O | 0.202 µM | 0.103 µM | 1.26 µM | 1.29 µM | – | 0.188 µM | – | – | Not Active | – | – | –
CC(/C=C/CN(C)c1cc(C(C)(C)C)cc(C(C)(C)C)c1)=C\C(=O)O | 0.131 µM | 0.037 µM | 0.322 µM | 0.095 µM | 0.378 µM | 0.088 µM | – | – | – | – | – | –
CCCN(C/C=C/C(C)=C/C(=O)O)c1cc(C(C)(C)C)cc2c1CCC2(C)C | 0.01 µM | 0.008 µM | 0.019 µM | 0.021 µM | 0.022 µM | 0.012 µM | – | – | – | – | – | –
CC(/C=C/CNc1cc(C(C)(C)C)cc(C(C)(C)C)c1)=C\C(=O)O | – | 0.529 µM | – | – | – | – | Not Active | Not Active | Not Active | Not Active | – | Not Active
CCN(C/C=C/C(C)=C/C(=O)O)c1cc(C(C)(C)C)cc(C(C)(C)C)c1 | 0.035 µM | 0.031 µM | 0.231 µM | 0.235 µM | 0.221 µM | 0.024 µM | – | – | – | – | – | –
CCCN(C/C=C/C(C)=C/C(=O)O)c1ccc2c(c1)C(C)(C)CCC2(C)C | 0.11 µM | 0.047 µM | 0.17 µM | 0.206 µM | 0.152 µM | 0.072 µM | – | – | – | – | – | –
CC(/C=C/C(=O)N(Cc1ccccc1)c1cc(C(C)(C)C)cc(C(C)(C)C)c1)=C\C(=O)O | – | – | – | – | – | – | Not Active | Not Active | Not Active | Not Active | Not Active | Not Active
CCCN(C(=O)/C=C/C(C)=C/C(=O)O)c1cc(C(C)(C)C)cc(C(C)(C)C)c1 | 0.299 µM | 0.644 µM | 0.669 µM | 0.151 µM | 1 µM | 0.605 µM | – | – | – | – | – | –
CC(/C=C/CN(c1cc(C(C)(C)C)cc2c1CCC2(C)C)C(C)C)=C\C(=O)O | 0.121 µM | 0.067 µM | 0.262 µM | 0.216 µM | 0.252 µM | 0.301 µM | – | – | – | – | – | –
CCCCCCCCN(C/C=C/C(C)=C/C(=O)O)c1cc(C(C)(C)C)cc(C(C)(C)C)c1 | 0.221 µM | 0.122 µM | 0.035 µM | – | – | 0.126 µM | – | Not Active | Not Active | – | – | –

Results, then the compound that gave them:

Ki ([1]; read-out: Ki) | Ki ([2]; read-out: Ki) | EC50 ([3]; read-out: EC50) | EC50 ([4]; read-out: EC50) | EC50 ([5]; read-out: EC50) | Ki ([6]; read-out: Ki) | EC50 ([3]; cv-1) | EC50 ([4]; cv-1) | EC50 ([5]; cv-1) | Ki [1] | Ki [2] | Ki [6] | SMILES
0.038 µM | 0.017 µM | 0.063 µM | 0.069 µM | 0.099 µM | 0.034 µM | – | – | – | – | – | – | CCCN(C/C=C/C(C)=C/C(=O)O)c1cc(C(C)(C)C)cc(C(C)(C)C)c1
0.211 µM | 0.018 µM | 0.223 µM | 0.212 µM | 0.231 µM | 0.161 µM | – | – | – | – | – | – | CCCN(C/C=C/C(C)=C/C(=O)O)c1cc2c(cc1C)C(C)(C)CCC2(C)C
0.207 µM | 0.121 µM | – | – | – | 0.238 µM | Not Active | Not Active | Not Active | – | – | – | CC(/C=C/CN(Cc1ccccc1)c1cc(C(C)(C)C)cc(C(C)(C)C)c1)=C\C(=O)O
0.576 µM | 0.257 µM | – | 0.169 µM | 0.4 µM | 0.721 µM | Not Active | – | – | – | – | – | CCCN(C/C=C/C(C)=C/C(=O)O)c1cc2c(cc1OC)C(C)(C)CCC2(C)C
– | – | – | – | – | – | Not Active | Not Active | Not Active | Not Active | Not Active | Not Active | CC(/C=C/C(=O)Nc1cc(C(C)(C)C)cc(C(C)(C)C)c1)=C\C(=O)O
0.099 µM | 0.042 µM | 0.125 µM | 0.117 µM | 0.064 µM | 0.152 µM | – | – | – | – | – | – | CCN(C/C=C/C(C)=C/C(=O)O)c1cc2c(cc1C)C(C)(C)CCC2(C)C
0.162 µM | 0.103 µM | 0.128 µM | 0.239 µM | 0.216 µM | 0.185 µM | – | – | – | – | – | – | CCN(C/C=C/C(C)=C/C(=O)O)c1ccc2c(c1)C(C)(C)CCC2(C)C
0.15 µM | 0.063 µM | 0.1 µM | 0.098 µM | 0.123 µM | 0.105 µM | – | – | – | – | – | – | CC(/C=C/CN(CC1CC1)c1cc(C(C)(C)C)cc2c1CCC2(C)C)=C\C(=O)O
